# Data taken from ChEMBL document CHEMBL3627666, “5-Lipoxygenase inhibitors suppress RANKL-induced osteoclast formation via NFATc1 expression” (Bioorg Med Chem, 2015).
# Active and inactive are the calls of the source. No cut-off for these calls is given here.
# Columns and labels:
# [1] = molecular target: T1, Polyunsaturated fatty acid 5-lipoxygenase (Mus musculus, UniProt P48999); assay: Inhibition of 5-LO in mouse BMMC cells assessed as formation of LTC4 after 30 mins by enzyme immunoassay
# T1 sequence (P48999 whole entry): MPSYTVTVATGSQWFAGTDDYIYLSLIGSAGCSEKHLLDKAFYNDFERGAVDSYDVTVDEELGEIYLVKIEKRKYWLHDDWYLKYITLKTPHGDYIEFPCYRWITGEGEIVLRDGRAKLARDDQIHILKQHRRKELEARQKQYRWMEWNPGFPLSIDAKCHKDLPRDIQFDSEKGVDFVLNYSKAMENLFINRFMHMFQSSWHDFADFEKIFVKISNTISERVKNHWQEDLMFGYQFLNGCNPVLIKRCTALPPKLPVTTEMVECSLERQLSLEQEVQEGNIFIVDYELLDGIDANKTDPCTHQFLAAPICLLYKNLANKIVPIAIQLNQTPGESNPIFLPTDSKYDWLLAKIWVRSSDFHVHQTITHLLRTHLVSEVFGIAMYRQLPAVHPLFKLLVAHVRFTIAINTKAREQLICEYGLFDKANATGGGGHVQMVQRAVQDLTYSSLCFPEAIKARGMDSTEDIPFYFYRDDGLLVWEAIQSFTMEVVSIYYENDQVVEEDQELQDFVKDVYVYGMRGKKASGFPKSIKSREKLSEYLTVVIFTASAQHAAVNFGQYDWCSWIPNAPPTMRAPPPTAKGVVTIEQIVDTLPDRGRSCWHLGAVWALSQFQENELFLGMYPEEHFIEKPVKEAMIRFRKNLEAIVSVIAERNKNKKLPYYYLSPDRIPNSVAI
# [2] = test system: Mus musculus; assay: Antiosteoclast activity in mouse assessed as reduction of LPS-induced osteoclast formation in calvarial bone at 5 mg/kg, ip administered daily with LPS challenge after first day of compound dosing measured 6 days after LPS injection; type: functional, organism-based
# Summary of the method: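 Six-week-old male mice, three groups, received compound at 5 mg/kg ip daily or vehicle (corn oil/DMSO 9:1). After one day, LPS (5 mg/kg) or PBS was injected subcutaneously over the calvaria. Mice were killed 6 days post-LPS. Whole calvariae were fixed in 4% paraformaldehyde and TRAP-stained, and TRAP⁺ area was quantified by image analysis.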
# [3] = Cytotoxicity against mouse BMM cells assessed as cell survival after 4 days by MTT assay; type: cell-based; settings: bmmc, 96 h
# Summary of the method: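 BMMs were kept in α-MEM with M-CSF (30 ng/mL) with or without compound (10 µM) for 4 days. MTT was added for 5 h in the dark, then 10% SDS in 0.01 M HCl was added overnight. Absorbance was read at 570 nm. Mean ± SD, three independent experiments.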
# [4] = molecular target: T2, Tumor necrosis factor ligand superfamily member 11 (Mus musculus) (UniProt O35235); settings: BMM, 10 uM
# T2 sequence (whole entry): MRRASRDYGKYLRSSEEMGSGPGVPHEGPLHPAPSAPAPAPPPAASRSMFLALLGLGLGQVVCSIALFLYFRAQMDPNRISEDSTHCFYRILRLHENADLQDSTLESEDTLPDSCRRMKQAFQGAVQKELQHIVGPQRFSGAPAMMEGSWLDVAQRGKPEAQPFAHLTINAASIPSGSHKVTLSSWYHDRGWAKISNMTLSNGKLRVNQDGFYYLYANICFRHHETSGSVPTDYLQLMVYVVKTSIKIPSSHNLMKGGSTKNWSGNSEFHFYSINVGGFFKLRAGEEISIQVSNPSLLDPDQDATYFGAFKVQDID
# [5] = molecular target: T2, Tumor necrosis factor ligand superfamily member 11 (Mus musculus); settings: BMM, 10 uM; remark: listed apart in the source
# [6] = molecular target: T2, Tumor necrosis factor ligand superfamily member 11 (Mus musculus); settings: BMM, 10 uM; remark: listed apart in the source
# [7] = molecular target: T2, Tumor necrosis factor ligand superfamily member 11 (Mus musculus); settings: BMMC, 10 uM
# [8] = test system: BMMC; assay: Antiosteoclast activity in mouse BMM cells assessed as reduction of LPS-induced osteoclast formation at 10 uM after 4 days by TRAP+ staining based light microscopy; type: functional, cell-based
# [9] = molecular target: T2, Tumor necrosis factor ligand superfamily member 11 (Mus musculus); settings: BMM, 10 uM; remark: listed apart in the source
IC50 [1] [µM],Structure (SMILES),Activity [2],Activity [3],inhibition [4],inhibition [5],inhibition [6],inhibition [7],Activity [8],inhibition [9]
4.1,N/C(=N\O)c1ccc(OCCCCC(=O)Nc2ccc3oc(Nc4ccccc4)nc3c2)cc1,,,,,,,,
1.72,CCc1ccc(Nc2nc3cc(NC(=O)CCCCOc4ccc(/C(N)=N/O)cc4)ccc3o2)cc1,Active,Non-toxic,Active,Active,Active,inactive,Active,Active
4.9,COc1ccc(Nc2nc3cc(NC(=O)CCCCOc4ccc(/C(N)=N/O)cc4)ccc3o2)cc1,,,,,,,,
